“Also recorded” adds a separate entry of the source.

One data set deals with AS1411 DNA aptamer. Kind of data set: ELISA assay for AS1411-binding peptides. To be noted: 0.04 μM aptamer, PBS, 1 h, room temperature, n = 3 technical replicates. A digest of the protocol:
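Streptavidin-coated wells were washed in PBS-T, loaded with 0.025 μM biotinylated peptide for 1 h at room temperature, and blocked with 1% BSA/PBS for 30 min at 37°C. DIG-labelled aptamer or control aptamer was added, then HRP anti-DIG (1/2,000 in 1% BSA-PBS, 30 min, 37°C). TMB substrate was read by absorbance at […]. PBS-T washes were done between steps.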
(In general: ELISA stands for enzyme-linked immunosorbent assay.)

In another data set the test system is axonal Inpp5f mRNA. Kind of data set: FISH of axonal Inpp5f mRNA in DRG neurons. As to conditions: 10 µM AS1411 or control aptamer, 48 h, replated 18 h; n = 11–19 cells per sample; P < 0.05. Format: cell-based, rat.
In data set [1] the test system is nucleolin-Kif5a motor complex. To be noted: ref Perry et al, 2016, cited from earlier work.
Data set [2] concerns nucleolin mRNA and protein. Kind of data set: Nucleolin knockdown in DRG neurons. To be noted: siRNA targeting 3′UTR of nucleolin mRNA, 50 nM printed for control siRNAs; 96 h. The data set is classed as cell-based, rat. A digest of the protocol: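 Three hours after plating, neurons were transfected with control siRNA (50 nM as printed) or either of two siRNAs against the nucleolin 3′UTR using a lipid transfection reagent. Cultures were fixed 96 h later for FISH/immunofluorescence. Sister cultures gave mRNA by RT-ddPCR and protein by immunoblot (milk block, HRP secondary 1:10,000, ECL).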

In the next data set the test system is HEK-293 cells. Kind of data set: Hypotonic challenge. The data set is classed as cell-based, human. To be noted: ddH2O, n = 24 cells per sample, p < 0.05, p < 0.01.
The next data set relates to DRG neurons. Kind of data set: Hypotonic challenge. Format: cell-based, mouse. To be noted: ddH2O, 17–24 cells per sample, three biological repeats.

On to GGTGGTGGTGGTTGTGGTGGTGGTGG [AS1411], for which, in the data set on AS1411 DNA aptamer, the “binding of aptamer to GAR-derived peptides of 22–28 residues” value is recorded as “showed binding”. In the data set with axonal Inpp5f mRNA, the “axonal Inpp5f mRNA (FISH)” value was “significant reduction in axonal Inpp5f mRNA”. For the same molecule, the axonal growth result in data set [1] (AS1411 perturbation of kinesin–nucleolin interactions) is “accelerated axonal growth”. For the same molecule, in data set [1], the “association of nucleolin with Kif5a motor complex” value was “reduced; also recorded: perturbs the association of nucleolin with the Kif5a motor complex” and the “nucleolin localization to axons” value is given as “perturbs nucleolin localization to axons”.

Turning to “siRNA 1: GUUGAAUGACAGAGCCUUUUU; siRNA 2: GGACAUUCCAAGACAGUAAUU”, the “endogenous nucleolin mRNA and protein” value in data set [2] was “significantly reduced”.

B1: Ncl ΔGAR: HA-Dendra2-nucleolin with a GAR domain deletion (protein)
chain: MVKLAKAGKTHGEAKKMAPPPKEVEEDSEDEEMSEDEDDSSGEEEVVIPQKKGKKATTTPAKKVVVSQTKKAAVPTPAKKAAVTPGKKAVATPAKKNITPAKVIPTPGKKGAAQAKALVPTPGKKGAATPAKGAKNGKNAKKEDSDEDEDEEDEDDSDEDEDDEEEDEFEPPIVKGVKPAKAAPAAPASEDEEDDEDEDDEEDDDEEEEDDSEEEVMEITTAKGKKTPAKVVPMKAKSVAEEEDDEEEDEDDEDEDDEEEDDEDDDEEEEEEEPVKAAPGKRKKEMTKQKEAPEAKKQKVEGSEPTTPFNLFIGNLNPNKSVNELKFAISELFAKNDLAVVDVRTGTNRKFGYVDFESAEDLEKALELTGLKVFGNEIKLEKPKGRDSKKVRAARTLLAKNLSFNITEDELKEVFEDAMEIRLVSQDGKSKGIAYIEFKSEADAEKNLEEKQGAEIDGRSVSLYYTGEKGQRQERTGKTSTWSGESKTLVLSNLSYSATKETLEEVFEKATFIKVPQNPHGKPKGYAFIEFASFEDAKEALNSCNKMEIEGRTIRLELQGSNSRSQPSKTLFVKGLSEDTTEETLKESFEGSVRARIVTDRETGSSKGFGFVDFNSEEDAKAAKEAMEDGEIDGNKVTLDWAKPKKPQGKKTKFE
modifications: left off: HA, N-terminal, kept | Dendra2, N-terminal, kept
As for B1, the “reduction of nucleolar signal on hypotonic challenge, FL vs ΔGAR” value was “Significant differences between full‐length and GAR deletion nucleolin” in the data set on HEK-293 cells; “no difference between full‐length and ΔGAR mutant nucleolin” in the data set with DRG neurons.

These data come from article PMC8521312 (The EMBO Journal, 2021).
